Assay outcomes from PubChem BioAssay.
Only some compounds are listed: those with a hit (about 2.6% of all), similar ones and a draw of the others.
Runt-CBFb FRET: inhibitors of human RUNX1 Runt domain binding to CBFb | Cerulean-Runt/Venus-CBFb FRET ratio 530/480, 1 h | inhibition, % at 20 µM | AID 1496 | Q01196+Q13951 | hit rate 0.46% among 220,000;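 active = inhibition over about 50% at 20 µM in the single-dose screen, limit read from the data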;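 note: 0% = DMSO wells and 100% = excess unlabeled CBFb competitor control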
Target sequence (Q01196 whole entry, looked up, the tested form may be a part): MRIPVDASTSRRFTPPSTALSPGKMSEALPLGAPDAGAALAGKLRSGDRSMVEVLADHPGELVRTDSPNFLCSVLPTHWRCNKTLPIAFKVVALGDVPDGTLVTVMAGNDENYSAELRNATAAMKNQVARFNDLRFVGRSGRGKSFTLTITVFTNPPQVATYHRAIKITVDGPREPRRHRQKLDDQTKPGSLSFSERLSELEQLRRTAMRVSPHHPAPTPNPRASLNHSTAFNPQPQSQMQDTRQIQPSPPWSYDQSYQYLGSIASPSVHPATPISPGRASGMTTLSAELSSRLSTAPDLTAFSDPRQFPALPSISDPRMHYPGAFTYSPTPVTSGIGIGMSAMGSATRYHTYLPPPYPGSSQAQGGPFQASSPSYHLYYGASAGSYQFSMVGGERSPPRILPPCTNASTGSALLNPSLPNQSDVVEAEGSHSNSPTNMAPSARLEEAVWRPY
Target sequence (Q13951 whole entry, looked up, the tested form may be a part): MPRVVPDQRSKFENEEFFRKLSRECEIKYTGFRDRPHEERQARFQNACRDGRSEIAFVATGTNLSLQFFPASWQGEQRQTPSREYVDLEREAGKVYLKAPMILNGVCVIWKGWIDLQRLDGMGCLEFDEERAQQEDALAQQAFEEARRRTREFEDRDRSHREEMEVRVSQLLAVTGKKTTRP
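Assay system: Cerulean-Runt domain fusion protein, energy donor; Signal: fluorescence energy transfer, 422 nm excitation, 530/480 nm emission; Timing: 1 h compound exposure, room temperature; Control set: unlabeled CBFb; Medium: Tris buffer pH 7.5 with salts and BSA; Compound: single test concentration of 20 µM, 1% DMSO final; Probe or stimulus: Venus-CBFb 100 nM.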
IMP-1 inh: inhibitors of Pseudomonas aeruginosa IMP-1 metallo-beta-lactamase; purified IMP-1, nitrocefin hydrolysis, epi-absorbance fluorescence; inhibition, % at 5.6 µM; hit rate 0.45% among 290,000; AID 1556;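 active = inhibition above the mean plus 3 SD of all compounds in the same screening run, cut at about 4.5% in these data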;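 note: 0% = IMP-1 with DMSO and 100% = DMSO wells lacking enzyme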
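Test system: recombinant IMP-1 enzyme, purified / Medium: HEPES buffer pH 7.1 with ZnSO4 and Brij 35 / Doses: single dose, 5.6 µM / Times: 25 °C, 15 min preincubation, 25 min reaction / Detection: Epi-absorbance via hydrolysed-nitrocefin quenching of white-plate fluorescence, 480/530 nm, EDTA stop / Evaluation: percent inhibition from optical density relative to buffer-blank wells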
RanGTP-Impb inh: disruptors of Ran-importin-beta complex formation – biochemical, FRET, CFP-Ran, YFP-importin-beta, homogeneous, primary screen; cell-free CFP-Ran/YFP-importin-beta FRET ratio; hit rate 1.1% among 300,000; inhibition, % (concentration not given with the values);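 active = more than half of the replicate wells show a fall in the fluorescence ratio signal beyond about 16%, limit read from the data, passing the limit was not always enough; inconclusive = exactly half of the replicate wells pass the set limit; inactive = fewer than half of replicates pass the limit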;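 note: 0% = DMSO wells and 100% = Ran loaded with GDP instead of GTP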
Runt-SMMHC FRET: blocks binding of human RUNX1 Runt domain to CBFb-SMMHC; Q01196+Q13951; Cerulean-Runt/Venus-CBFb-SMMHC FRET ratio 530/480, 1 h; inhibition, % at 20 µM; hit rate 0.74% among 220,000;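 active = mean inhibition across duplicate retests at 20 µM reaching about 50%, limit read from the data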;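 note: 0% = DMSO wells and 100% = wells with excess untagged CBFb-SMMHC; inhibitors lower the FRET ratio by blocking Runt binding to CBFb-SMMHC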
VIM-2 inh: inhibitors of Pseudomonas aeruginosa VIM-2 metallo-beta-lactamase | purified VIM-2, nitrocefin hydrolysis, epi-absorbance fluorescence | inhibition, % at 5.6 µM | hit rate 0.89% among 290,000;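 active = inhibition above the mean of all tested compounds plus 3 SD, cutoff set per screening run, cut at about 7.5% in these data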;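 note: red hydrolysis product quenches plate fluorescence so inhibitors raise well fluorescence; 0% = enzyme with DMSO and 100% = DMSO without enzyme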
* marks the source's active call; other numbers are inactive results; ? = inconclusive; · = no result given.

SMILES	Runt-CBFb FRET	IMP-1 inh	RanGTP-Impb inh	Runt-SMMHC FRET	VIM-2 inh
Cc1ccc2nc(SC(C)C(=O)N3CCOCC3)[nH]c2c1 (stereo not drawn)	0	-1	0	-4	0
O=c1c2ccccc2nc(-c2ccco2)n1CCCn1ccnc1	0	-3	3	-4	8.1*
Cc1cc(C)n2nc(C(=O)Nc3ccc4c(c3)OCO4)cc2n1	-1	4.7*	-4	-4	1
COc1ccc(CCN2CCCC(CN(C)Cc3cc(Cl)c(O)c(OC)c3)C2)cc1 (stereo not drawn)	·	-2	1	·	-3
Cc1ccc2c(c1C)NC(C)CC2C (stereo not drawn)	-1	5.0*	?	1	2
Cc1ccc(N2C(=O)N(CC(=O)Nc3cc(Cl)ccc3C)C(=O)C2C)cc1 (stereo not drawn)	·	·	3	·	·
O=C(CCc1ccccc1)NNc1cc(N2CCCCC2)nc(N2CCCCC2)n1	-5	-1	71*	-7	-2
Cc1ccc(S(=O)(=O)c2cc3c(=O)n4cccc(C)c4nc3n(CC3CCCO3)c2=N)cc1C (stereo not drawn)	66*	-1	137*	88*	0
CCCN(CCC)CCNC(=O)c1cc2c(=O)n(C)c3ccccc3c2n1C	0	-4	3	0	22*
COc1ccc(NC(=O)CCC(=O)Nc2nnc(C(F)(F)F)s2)c(OC)c1	3	4.9*	-2	1	-3
COc1ccc2c(Cl)c(C(=O)NN3CCN(C)CC3)sc2c1	1	-1	5	0	8.5*
O=C(NCCc1cccc(Cl)c1)c1ccc(OC2CCN(Cc3ccccn3)CC2)cc1	·	-2	1	·	-3
COc1ccccc1CNC(=O)Cc1ccccc1	·	-2	0	·	-2
CC1CN(C(=O)c2ccc(-c3cccc(C(F)(F)F)c3)o2)CC(C)O1 (stereo not drawn)	·	·	-8	·	·
COc1cc(OC)c(C(=O)Nc2cccc3ccccc23)cc1OC	·	1	3	·	1
CCOC(=O)N1CCN(Cc2nc3cc(NC(=O)c4ccco4)ccc3n2CC)CC1	·	-1	4	·	-5
Cc1cc(=O)oc2cc(NC(=O)C(C)Oc3ccc(F)cc3)ccc12 (stereo not drawn)	·	·	-2	·	·
Cc1ccc(S(=O)(=O)N2CCCC(C(=O)NCC3CCCO3)C2)cc1 (stereo not drawn)	·	-1	1	·	-4
COC(=O)c1c(NC(=O)C(=O)N2CCOCC2)sc2c1CCC2	·	1	4	·	11*
O=C(COc1ccc2c(-c3ccccc3)cc(=O)oc2c1)Nc1ccc(CCO)cc1	·	-2	21	·	-1
CN1CC=C2C(C#N)=C(N)C(C#N)(C#N)[C@H](c3cccc(Cl)c3)C2C1 (stereo partly drawn)	34	-1	45*	58*	-1
CC(C)(C)c1csc(NC(=O)c2cccs2)n1	-2	1	?	0	-1
COc1ccccc1CNS(=O)(=O)c1ccc2c(c1)N(C(C)=O)CCO2	·	-1	4	·	-1
CCOc1ccc(NS(=O)(=O)c2c(C(=O)N3CCCCCC3)c(C)n(C)c2C)cc1	·	-1	5	·	-2
CCC1CCC(C(=O)NC(C(=O)NCCN2CCOCC2)C(C)C)CC1 (stereo not drawn)	·	-1	4	·	-2
O=[N+]([O-])c1ccccc1OCCCOc1cccc2cccnc12	·	0	0	·	-1
CCOCCCNC(=S)N1CCCN(c2nc3cc(C)c(C)cc3cc2C#N)CC1	20	-1	58*	52*	1
Cc1ccc(/C=N/NC(=O)c2nnn(-c3nonc3N)c2-c2cccs2)cc1	·	-2	189*	·	-5
Nc1cccc2c1C(=O)N(C(=O)c1ccco1)C2=O	-45	2	26*	84*	-1
CCOc1ccc(N(CC(=O)NC2CCCCC2)C(=O)CCCC(=O)Nc2ccccn2)cc1	·	-2	2	·	-2
